# Source: ChEMBL document CHEMBL3286372, “Design, synthesis and structure-activity relationship of novel semi-synthetic flavonoids as antiproliferative agents” (2014)
# Legend:
# [1] = Growth inhibition of human OVCAR5 cells after 48 hrs by coulter counting analysis; format: functional; details: OVCAR-5, 48 h
# In short: (§1)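 Five-dose NCI-60 follow-up, 0.01–100 µM, made from DMSO stock in buffered saline (final DMSO <1%), in duplicate wells. Cells in RPMI 1640 with 10% FBS at 6×10^4 cells/ml, 37 °C, 5% CO2, 48 h. Cells diluted tenfold in saline, Coulter-counted and corrected for dilution. GI50, TGI and LC50 taken from log concentration–percent growth curves.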
# [2] = Growth inhibition of human OVCAR8 cells after 48 hrs by coulter counting analysis; format: functional; details: OVCAR-8, 48 h; in short: as §1
# [3] = Growth inhibition of human NCI-ADR-RES cells after 48 hrs by coulter counting analysis; format: functional; in short: as §1
# SK-OV-3 = test: Growth inhibition of human SKOV3 cells after 48 hrs by coulter counting analysis; format: functional; details: SK-OV-3, 48 h; in short: as §1
# 786-0 = test: Growth inhibition of human 786-0 cells after 48 hrs by coulter counting analysis; format: functional; details: 786-0, 48 h
# In short: (§2)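 NCI five-dose screen at 0.01-100 µM, diluted from DMSO stocks in buffered saline (final DMSO <1%). Cells at 6×10^4 cells/ml in RPMI 1640 with 10% FBS, in duplicate wells, at 37 °C under 5% CO2 for 48 h. Cells diluted tenfold in saline and Coulter-counted. GI50, TGI and LC50 taken from log concentration-growth inhibition curves.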
# ACHN = test: Growth inhibition of human ACHN cells after 48 hrs by coulter counting analysis; format: functional; in short: as §2
# CAKI-1 = test: Growth inhibition of human CAKI-1 cells after 48 hrs by coulter counting analysis; format: functional; details: CAKI-1, 48 h; in short: as §2
# [4] = Growth inhibition of human RXF393 cells after 48 hrs by coulter counting analysis; format: functional; details: RXF 393, 48 h; in short: as §1
# MCF7 = test: Growth inhibition of human MCF7 cells after 48 hrs by coulter counting analysis; format: functional; details: MCF7, 48 h; in short: as §2
# [5] = Growth inhibition of human BT549 cells after 48 hrs by coulter counting analysis; format: functional; details: BT-549, 48 h; in short: as §2
# [6] = molecular target: Cyclin-dependent kinase 2/cyclin E1 (Homo sapiens) (UniProt P24864+P24941); test: Inhibition of CDK2/Cyclin E1 (unknown origin) at 20 uM after 30 mins by scintillation counting analysis relative to control; format: protein-complex assay
# In short: (§3)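 Recombinant kinases, cloned, expressed and purified in-house. Radiometric ³³P-ATP assay with kinase at ~10-50 nM final and 1-5 µg peptide or protein substrate. Compound at 20 µM final, in duplicate. Reaction started by adding ATP, run 30 min at ambient temperature, then spotted on P81 phosphocellulose. Plates washed in 1% phosphoric acid and counted by scintillation. No-substrate blank subtracted. Result is mean % activity change versus DMSO control.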
# [7] = molecular target: Cyclin-dependent kinase 4/cyclin D1 (Homo sapiens) (UniProt P11802+P24385); test: Inhibition of CDK4/Cyclin D1 (unknown origin) at 20 uM after 30 mins by scintillation counting analysis relative to control; format: protein-complex assay; in short: as §3
# K562 = test: Growth inhibition of human K562 cells after 48 hrs by coulter counting analysis; format: functional; details: K562, 48 h; in short: as §2
# [8] = Growth inhibition of human MOLT4 cells after 48 hrs by coulter counting analysis; format: functional; details: MOLT-4, 48 h; in short: as §1
# A549 = test: Growth inhibition of human A549/ATCC cells after 48 hrs by coulter counting analysis; format: functional; details: A549, 48 h; in short: as §2
# HOP-62 = test: Growth inhibition of human HOP62 cells after 48 hrs by coulter counting analysis; format: functional; details: HOP-62, 48 h; in short: as §2
# [9] = Growth inhibition of human HOP92 cells after 48 hrs by coulter counting analysis; format: functional; details: HOP-92, 48 h; in short: as §2
# NCI-H226 = test: Growth inhibition of human NCI-H226 cells after 48 hrs by coulter counting analysis; format: functional; details: NCI-H226, 48 h; in short: as §1
# NCI-H23 = test: Growth inhibition of human NCI-H23 cells after 48 hrs by coulter counting analysis; format: functional; details: NCI-H23, 48 h; in short: as §1
# NCI-H460 = test: Growth inhibition of human NCI-H460 cells after 48 hrs by coulter counting analysis; format: functional; details: NCI-H460, 48 h; in short: as §1
# NCI-H522 = test: Growth inhibition of human NCI-H522 cells after 48 hrs by coulter counting analysis; format: functional; details: NCI-H522, 48 h; in short: as §1
# [10] = Growth inhibition of human HCC2998 cells after 48 hrs by coulter counting analysis; format: functional; details: HCC 2998, 48 h; in short: as §2
# HCT-116 = test: Growth inhibition of human HCT116 cells after 48 hrs by coulter counting analysis; format: functional; details: HCT-116, 48 h; in short: as §2
# [11] = Growth inhibition of human HCT15 cells after 48 hrs by coulter counting analysis; format: functional; details: HCT-15, 48 h; in short: as §2
# HT-29 = test: Growth inhibition of human HT-29 cells after 48 hrs by coulter counting analysis; format: functional; details: HT-29, 48 h; in short: as §2
# KM12 = test: Growth inhibition of human KM12 cells after 48 hrs by coulter counting analysis; format: functional; details: KM12, 48 h; in short: as §2
# SW-620 = test: Growth inhibition of human SW620 cells after 48 hrs by coulter counting analysis; format: functional; details: SW-620, 48 h; in short: as §1
# [12] = Growth inhibition of human SF295 cells after 48 hrs by coulter counting analysis; format: functional; details: SF-295, 48 h; in short: as §1
# [13] = Growth inhibition of human SF539 cells after 48 hrs by coulter counting analysis; format: functional; details: SF-539, 48 h; in short: as §1
# SNB-75 = test: Growth inhibition of human SNB75 cells after 48 hrs by coulter counting analysis; format: functional; details: SNB-75, 48 h; in short: as §1
# U-251 = test: Growth inhibition of human U251 cells after 48 hrs by coulter counting analysis; format: functional; details: U-251, 48 h
# In short: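 NCI five-dose screen, 0.01-100 µM, from DMSO stocks diluted in buffer saline (final DMSO <1%). Cells grown in RPMI 1640 + 10% FBS, seeded at 6×10^4 cells/ml, in duplicate wells. Exposure 48 h at 37 °C, 5% CO2. Cells diluted 10-fold in saline and counted by Coulter counter. GI50 derived from log concentration–percent growth inhibition curves. Controls carried matching PBS/saline/DMSO.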
# Malme-3M = test: Growth inhibition of human MALME-3M cells after 48 hrs by coulter counting analysis; format: functional; in short: as §2
# M14 = test: Growth inhibition of human M14 cells after 48 hrs by coulter counting analysis; format: functional; details: M14, 48 h; in short: as §2
# MDA-MB-435 = test: Growth inhibition of human MDA-MB-435 cells after 48 hrs by coulter counting analysis; format: functional; details: MDA-MB-435, 48 h; in short: as §2
# SK-MEL-2 = test: Growth inhibition of human SK-MEL-2 cells after 48 hrs by coulter counting analysis; format: functional; details: SK-MEL-2, 48 h; in short: as §1
# SK-MEL-5 = test: Growth inhibition of human SK-MEL-5 cells after 48 hrs by coulter counting analysis; format: functional; details: SK-MEL-5, 48 h; in short: as §1
# IGROV-1 = test: Growth inhibition of human IGROV1 cells after 48 hrs by coulter counting analysis; format: functional; details: IGROV-1, 48 h; in short: as §2
# [14] = Growth inhibition of human OVCAR3 cells after 48 hrs by coulter counting analysis; format: functional; details: OVCAR-3, 48 h; in short: as §1
SMILES,GI50 [1] [µM],GI50 [2] [µM],GI50 [3] [µM],GI50 (SK-OV-3) [µM],GI50 (786-0) [µM],GI50 (ACHN) [µM],GI50 (CAKI-1) [µM],GI50 [4] [µM],GI50 (MCF7) [µM],GI50 [5] [µM],inhibition [6] [%],inhibition [7] [%],GI50 (K562) [µM],GI50 [8] [µM],GI50 (A549) [µM],GI50 (HOP-62) [µM],GI50 [9] [µM],GI50 (NCI-H226) [µM],GI50 (NCI-H23) [µM],GI50 (NCI-H460) [µM],also measured
C=CCc1c(O)c(C(=O)/C=C/c2ccccc2)c(OC)c2ccoc12,3.22,3.13,1.88,8.08,4.12,3.79,2.8,1.85,2.73,2.63,0,0,2.87,2.17,4.41,5.32,1.33,1.48,2.52,2.79,GI50 (NCI-H522): 2.15 µM; GI50 [10]: 1.73 µM; GI50 (HCT-116): 3.03 µM; GI50 [11]: 2.91 µM; GI50 (HT-29): 3.01 µM; GI50 (KM12): 4.06 µM; GI50 (SW-620): 3.32 µM; GI50 [12]: 2.44 µM; GI50 [13]: 1.71 µM; GI50 (SNB-75): 1.39 µM; GI50 (U-251): 2.36 µM; GI50 (Malme-3M): 5.8 µM; GI50 (M14): 5.36 µM; GI50 (MDA-MB-435): 2.78 µM; GI50 (SK-MEL-2): 3.04 µM; GI50 (SK-MEL-5): 2.66 µM; GI50 (IGROV-1): 3.35 µM; GI50 [14]: 2.46 µM
C=CCc1c2c(c(OC)c3ccoc13)C(=O)/C(=C/c1ccccc1OC)O2,3.57,3.87,2.82,5.45,6.29,4.32,3.15,2.47,2.92,4.44,0,9,3.51,3.52,4.12,4.98,2.07,3.22,2.88,3.46,GI50 (NCI-H522): 3.16 µM; GI50 [10]: 2.85 µM; GI50 (HCT-116): 3.29 µM; GI50 [11]: 3.6 µM; GI50 (HT-29): 3.98 µM; GI50 (KM12): 3.49 µM; GI50 (SW-620): 4.24 µM; GI50 [12]: 3.67 µM; GI50 [13]: 5.45 µM; GI50 (SNB-75): 1.44 µM; GI50 (U-251): 3.53 µM; GI50 (Malme-3M): 19.8 µM; GI50 (M14): 8.19 µM; GI50 (MDA-MB-435): 3.12 µM; GI50 (SK-MEL-2): 6.06 µM; GI50 (SK-MEL-5): 3.91 µM; GI50 (IGROV-1): 5.27 µM; GI50 [14]: 3.28 µM
